Experimental findings from ChEMBL document CHEMBL1148164, “Cytotoxicity of artemisinin-related endoperoxides to Ehrlich ascites tumor cells” (J Nat Prod, 1993) are described below.

For orientation: IC50 means the concentration needed to halve the response being measured. By IC80 is commonly meant the concentration at which the effect reaches the 80% level.

A short description of assay [1]: Cytotoxicity against mouse EAC after 3 days by MTT assay. The format is functional, cell-based. As to conditions: Ehrlich, 72 h. Summed up: (§1)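 Exponentially growing EAT cells (>95% trypan-blue viable; RPMI 1640, 10% heat-inactivated FCS) at 400 cells/well were exposed to compounds for 2 h at 37°, 5% CO2 (final DMSO 0.25%). Cells were washed 3×, then grown 3 days. MTT (5 mg/ml in PBS) was added for 3 h 45 min, formazan was dissolved in DMSO, and A520 was read. Survival is relative to untreated, medium-blank corrected. Three separate experiments.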
Background: Tetrazolium assays rely on reduction of a dye to a coloured formazan, in cell work by metabolically active cells.

A short description of assay [2]: Cytotoxicity against mouse EAC at >175 uM after 3 days by MTT assay. In kind it is functional, Ehrlich. Summed up: as §1
Assay [3] can be described thus: Cytotoxicity against mouse EAC at >125 uM after 3 days by MTT assay. The format is functional, Ehrlich. Summed up:
as §1

Assay [4] in a line: Cytotoxicity against mouse EAC at >50 uM after 3 days by MTT assay. In kind it is functional, Ehrlich. Summed up: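 EAT cells grown in suspension in RPMI 1640 with 10% heat-inactivated FCS, streptomycin and penicillin, 37°, 5% CO2; exponential cells, viability >95%. 400 cells/well exposed 2 h at 37° (final DMSO 0.25%), washed 3×, regrown 3 days. MTT 3 h 45 min, formazan in DMSO, A520; survival versus untreated controls. Triplicate separate experiments, mean ± SD.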

Assay [5] is described as follows: Cell cycle arrest in mouse EAC assessed as accumulation at S phase by FACS analysis. As to conditions: Ehrlich. On the set-up: concentration or dose not given beside the values. The format is functional, cell-based. (In general: A flow cytometer gives signals particle by particle.)
A short description of assay [6]: Cytotoxicity against mouse EAC at >500 uM after 3 days by MTT assay. In kind it is functional, Ehrlich. Summed up:
as §1

In the case of `CC(=O)[C@@H]1CC[C@@H](C)[C@@H]2CC[C@@]3(C)OO[C@@]12C(=O)O3`, in assay [1], the IC50 was over 175 µM and the IC80 was over 175 µM. The Activity in assay [2] amounted to 98.1%.
In assay [1], `C[C@@H]1CC[C@@H]2[C@]34OO[C@@](C)(CC[C@@H]13)O[C@H]4OC(=O)[C@@]2(C)O` yielded an IC50 of over 125 µM and an IC80 of over 125 µM. Also, the Activity in assay [3] was 98.8%.
In assay [1], `C[C@@H]1CC[C@@H]2[C@]34OO[C@](C)(CC[C@@H]13)O[C@H]4OC(=O)[C@]2(C)O` showed an IC50 of 48.7 µM and an IC80 of 125 µM.
As for `C[C@H]1[C@H](O[C@@H]2O[C@@H]3O[C@@]4(C)CC[C@H]5[C@H](C)CC[C@@H]([C@H]2C)[C@@]35OO4)O[C@@H]2O[C@@]3(C)CC[C@H]4[C@H](C)CC[C@@H]1[C@@]24OO3`, in assay [1], the IC50 turned out to be 1.4 µM and the IC80 stood at 2.4 µM.
Take `CC(=O)[C@@H]1CC[C@@H](C)[C@@H]2CC[C@@]3(C)OO[C@@]12[C@H](OC=O)O3`: in assay [1], inhibition was half-maximal at 91 µM (IC50) and the IC80 is 156 µM.
For `CC1=CO[C@@H]2O[C@]3(C)CC[C@H]4[C@H](C)CC[C@@H]1[C@@]24OO3` [ANHYDRODIHYDROARTEMISININ] the same measures were 29.2 µM and 207 µM.
In assay [1], `C=C1C(=O)O[C@@]23[C@H]1CC[C@@H](C)[C@@H]2CC[C@@]1(C)O[C@@H]31` [ARTEANNUIN B] showed an IC50 of 47 µM and an IC80 of over 50 µM. The molecule also returned an Activity in assay [4] of 44.8%.
Turning to `C[C@@H]1[C@H](OCc2ccc(C(=O)O)cc2)O[C@@H]2O[C@@]3(C)CC[C@@H]4[C@@H](C)CC[C@@H]1[C@]24OO3` [ARTELINIC ACID], in assay [1], 16.1 µM corresponded to half-maximal inhibition (IC50) and the 80% effect level (IC80) was put at 103 µM. Besides, in assay [5], the Activity is 63%.
Consider `CO[C@H]1O[C@@H]2O[C@@]3(C)CC[C@H]4[C@H](C)CC[C@@H]([C@H]1C)[C@@]24OO3` [ARTEMETHER], for which, in assay [1], 14.3 µM corresponded to half-maximal inhibition (IC50) and the IC80 was over 125 µM. For the same molecule, in assay [3], the Activity is listed as 26.7%. The Activity in assay [5] was 63%.
In assay [1], `C=C(C(=O)O)[C@@H]1CC[C@@H](C)[C@@H]2CCC(C)=C[C@@H]21` [ARTEMISINIC ACID] displayed an IC50 of over 175 µM and an IC80 of over 175 µM. In addition, the Activity in assay [2] was determined as 100%.
In assay [1], `C[C@@H]1CC[C@H]2[C@@H](C)C(=O)O[C@@H]3O[C@@]4(C)CC[C@@H]1[C@]32OO4` [ARTEMISININ] came in with an IC50 of 29.8 µM and an IC80 of 346 µM. Also, the Activity in assay [5] turned out to be 63%.
Regarding `C=C1C(=O)O[C@@H]2O[C@@]3(C)CC[C@H]4[C@H](C)CC[C@@H]1[C@@]24OO3` [ARTEMISITENE], in assay [1], 6.8 µM corresponded to half-maximal inhibition (IC50) and it took 16 µM to reach the 80% level (IC80).
In assay [1], `CCO[C@H]1O[C@@H]2O[C@@]3(C)CC[C@H]4[C@H](C)CC[C@@H]([C@H]1C)[C@@]24OO3` [ARTEMOTIL] came in with an IC50 of 13.1 µM and an IC80 of 212 µM. Further, the Activity in assay [5] was 63%.
Turning to `C[C@H]1[C@@H](O)O[C@@H]2O[C@@]3(C)CC[C@H]4[C@H](C)CC[C@@H]1[C@@]24OO3` [ARTENIMOL], in assay [1], the half-inhibitory concentration (IC50) came to 83.4 µM and the 80% effect level (IC80) was put at 233 µM.
For `CC(C)C12C=CC(C)(CC1)OO2` (stereo not drawn) [ASCARIDOLE], the Activity in assay [6] is 74.8%. Also, in assay [1], the IC50 was over 500 µM and the IC80 was over 500 µM.
With `COc1cccc2c1C(=O)c1c(O)c3c(c(O)c1C2=O)C[C@@](O)(C(=O)CO)C[C@@H]3O[C@H]1C[C@H](N)[C@H](O)[C@H](C)O1` [DOXORUBICIN], in assay [1], the IC50 worked out at 0.35 µM and the concentration for an effect of 80% (IC80) worked out at 1 µM.
Taken in the same sequence, the figures for `C=C1[C@@H](OOCC)O[C@@H]2O[C@]3(C)CC[C@H]4[C@H](C)CC[C@@H]1[C@@]24OO3` [ETHYLPEROXYARTEMISITENE] were 11.5 µM and 38.3 µM.
Take `C=C1C(=O)O[C@@H]2/C=C(\C)CC/C=C(/C)C[C@@H](OC(=O)/C(=C/CO)CO)[C@@H]12` [EUPATORIOPICRIN]: in assay [1], the IC50 came to 5.7 µM and the 80% effect level (IC80) was put at 13.4 µM.
As for `C=C1[C@@H](OO)O[C@@H]2O[C@]3(C)CC[C@H]4[C@H](C)CC[C@@H]1[C@@]24OO3` [HYDROPEROXYARTEMISITENE], in assay [1], inhibition was half-maximal at 37.8 µM (IC50) and the IC80 stood at 59.2 µM.
Taken in the same sequence, the figures for `C[C@H]1[C@H](OC(=O)CCC(=O)O)O[C@@H]2O[C@@]3(C)CC[C@H]4[C@H](C)CC[C@@H]1[C@@]24OO3` [SODIUM ARESUNATE] were 19.9 µM and 53.6 µM.
In assay [1], `C[C@H]1[C@@H](OCc2ccc(C(=O)O)cc2)O[C@@H]2O[C@]3(C)CC[C@H]4[C@H](C)CC[C@@H]1[C@@]24OO3` [SODIUMARTELINATE] gave an IC50 of 12.2 µM and an IC80 of 47.9 µM. In assay [5], the Activity is 63%.
